Assay [1] concerns the target T1, Adenosine receptor A3 (Homo sapiens) (UniProt P0DMS8).
T1 sequence (whole entry): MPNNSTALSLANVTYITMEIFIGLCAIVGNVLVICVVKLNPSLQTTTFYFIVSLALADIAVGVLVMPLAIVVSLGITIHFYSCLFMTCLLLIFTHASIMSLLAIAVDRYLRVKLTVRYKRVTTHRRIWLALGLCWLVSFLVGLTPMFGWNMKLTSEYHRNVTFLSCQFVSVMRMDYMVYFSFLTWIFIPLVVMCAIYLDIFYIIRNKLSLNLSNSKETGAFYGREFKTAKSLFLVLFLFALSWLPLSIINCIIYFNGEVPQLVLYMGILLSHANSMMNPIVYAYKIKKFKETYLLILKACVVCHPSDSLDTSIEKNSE
Put plainly: Antagonist activity at human A3 receptor in CHO-A3 cells assessed as reduction in NECA-induced inhibition of forskolin-stimulated cAMP accumulation preincubated for 15 mins followed by NECA addition and further incubated for 15 mins by ELISA. Format: functional, cell-based. The method in brief:
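CHO cells expressing human A3, washed in DMEM F-12 with 25 mM HEPES pH 7.4 and 30 μM rolipram. Compound preincubated 15 min, then NECA (0.1 nM–1 mM) and 10 μM forskolin added for 15 min. cAMP quantified by enzyme immunoassay. Antagonist curves run against 0.1 μM NECA, duplicates. pKB calculated from IC50, agonist level, A50 and Hill slope.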
In general terms: Cyclic AMP is a second messenger, typically raised through Gs and lowered through Gi signalling.

The target of assay [2] is T2, Adenosine receptor A3 (Homo sapiens, UniProt P0DMS8).
T2 sequence (P0DMS8 whole entry): T1 sequence (whole entry)
The assay can be described thus: Displacement of [3H]NECA from human A3 receptor expressed in HeLa-A3 cells incubated for 180 mins by scintillation counting method based radioligand competitive binding assay. The assay is classed as cell-based. The method in brief:
(§1)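 Membranes of HeLa-A3 cells (90 μg protein) in 50 mM Tris-HCl, 1 mM EDTA, 5 mM MgCl2, 2 UI/mL adenosine deaminase, pH 7.4, with 30 nM [3H]NECA. Nonspecific: 100 μM (R)-PIA. 180 min at 25 °C, GF/B filtration, triplicates, scintillation counting. 10 μM single-point inhibition; >80% actives run at 6 concentrations (10 nM–100 μM), pKi via Cheng-Prusoff.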
Background: In a radioligand displacement assay an active substance lowers the binding of a labelled ligand.

Assay [3] concerns the target T3, Adenosine receptor A1 (Homo sapiens) (UniProt P30542).
T3 sequence (whole entry): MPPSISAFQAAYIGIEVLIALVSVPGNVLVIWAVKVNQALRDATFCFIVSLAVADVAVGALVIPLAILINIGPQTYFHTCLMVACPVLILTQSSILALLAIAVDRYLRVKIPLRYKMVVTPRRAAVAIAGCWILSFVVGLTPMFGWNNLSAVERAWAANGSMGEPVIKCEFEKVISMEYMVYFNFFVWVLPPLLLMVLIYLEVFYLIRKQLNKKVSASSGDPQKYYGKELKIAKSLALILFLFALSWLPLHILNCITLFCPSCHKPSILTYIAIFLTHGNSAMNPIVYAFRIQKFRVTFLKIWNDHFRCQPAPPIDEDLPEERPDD
Put plainly: Displacement of [3H]DPCPX from human A1 receptor expressed in CHO-A1 cells at 10 uM incubated for 60 mins by scintillation counting method based radioligand competitive binding assay. Format: cell-based. The method in brief: (§2)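 CHO-A1 membranes, 15 μg protein, in 20 mM Hepes, 100 mM NaCl, 10 mM MgCl2, 2 UI/ml adenosine deaminase, pH 7.4. Radioligand 2 nM [3H]DPCPX; nonspecific binding with 10 μM (R)-PIA. Incubated 25 °C for 60 min, filtered, counted, in duplicate. Screen at 10 μM; compounds >80% inhibition tested at 6 concentrations (10 nM–100 μM), Ki by Cheng-Prusoff.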

The target in assay [4] is T4, Adenosine receptor A2a (Homo sapiens, UniProt P29274). The assay can be described thus: Displacement of [3H]ZM241385 from human A2A receptor expressed in HeLa-A2A cells at 10 uM incubated for 30 mins by scintillation counting method based radioligand competitive binding assay. Format: cell-based. The method in brief: (§3)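 Uses HeLa-A2A membranes, 10 µg protein, buffer 50 mM Tris-HCl, 1 mM EDTA, 10 mM MgCl2, 2 UI/mL adenosine deaminase, pH 7.4. 3 nM [3H]ZM241385; nonspecific with 50 µM NECA. 30 min at 25 °C, GF/C filtration, duplicate wells. Screened at 10 μM; if >80% inhibition, 6 concentrations 10 nM–100 μM, Ki by Cheng-Prusoff.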

For assay [5], the target named is T5, Adenosine receptor A2b (Homo sapiens) (UniProt P29275).
T5 sequence (whole entry): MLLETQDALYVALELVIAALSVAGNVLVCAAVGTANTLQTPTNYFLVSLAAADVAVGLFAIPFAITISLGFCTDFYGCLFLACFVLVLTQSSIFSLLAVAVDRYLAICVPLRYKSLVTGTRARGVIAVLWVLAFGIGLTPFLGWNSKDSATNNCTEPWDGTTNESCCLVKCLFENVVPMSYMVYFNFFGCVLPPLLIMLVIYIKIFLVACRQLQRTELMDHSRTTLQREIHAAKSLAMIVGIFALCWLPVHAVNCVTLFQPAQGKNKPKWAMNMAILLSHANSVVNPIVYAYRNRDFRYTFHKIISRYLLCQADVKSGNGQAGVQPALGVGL
The assay can be described thus: Displacement of [3H]DPCPX from human A2B receptor expressed in HEK-293-A2B cells at 10 uM incubated for 30 mins by scintillation counting method based radioligand competitive binding assay. Format: cell-based. The method, boiled down:
(§4)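 HEK-293-A2B membranes, 18 μg protein, in 50 mM Tris-HCl, 1 mM EDTA, 10 mM MgCl2, 0.1 mM benzamidine, 10 µg/mL bacitracin, 2 UI/mL adenosine deaminase, pH 6.5. Tracer 35 nM [3H]DPCPX; 400 μM NECA defines nonspecific binding. 25 °C for 30 min, GF/C filtration, duplicates. Single-point 10 μM screen, then 6-point curves (10 nM–100 μM), Cheng-Prusoff Ki.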

Assay [6] deals with T1, Adenosine receptor A3 (Homo sapiens). The assay can be described thus: Displacement of [3H]NECA from human A3 receptor expressed in HeLa-A3 cells at 10 uM incubated for 180 mins by scintillation counting method based radioligand competitive binding assay. Format: cell-based. The method in brief: as §1
Assay [7] concerns the target T6, Adenosine receptor A1 (Homo sapiens, UniProt P30542).
T6 sequence (P30542 whole entry): T3 sequence (whole entry)
The assay can be described thus: Displacement of [3H]DPCPX from human A1 receptor expressed in CHO-A1 cells incubated for 60 mins by scintillation counting method based radioligand competitive binding assay. The assay is classed as cell-based. The method in brief: as §2

The target in assay [8] is T4, Adenosine receptor A2a. Put plainly: Displacement of [3H]ZM241385 from human A2A receptor expressed in HeLa-A2A cells incubated for 30 mins by scintillation counting method based radioligand competitive binding assay. The assay is classed as cell-based. The method in brief: as §3
Assay [9] addresses T7, Adenosine receptor A2b (Homo sapiens, UniProt P29275).
T7 sequence (P29275 whole entry): T5 sequence (whole entry)
Put plainly: Displacement of [3H]DPCPX from human A2B receptor expressed in HEK-293-A2B cells incubated for 30 mins by scintillation counting method based radioligand competitive binding assay. The assay is classed as cell-based. The method, boiled down: as §4

For assay [10], the target named is T3, Adenosine receptor A1 (Homo sapiens). The assay can be described thus: Antagonist activity at human A1 receptor in CHO-A1 cells assessed as reduction in NECA-induced inhibition of forskolin-stimulated cAMP accumulation preincubated for 15 mins followed by NECA addition and further incubated for 15 mins by ELISA. Format: functional, cell-based. The method in brief:
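CHO-A1 cells stably expressing receptor, grown with dialyzed FBS, washed in F-12 medium with 25 mM HEPES pH 7.4 and 20 μM rolipram. Test compound preincubated 15 min, then NECA (0.1 nM–1 mM) plus 3 μM forskolin added for 15 min. cAMP measured by enzyme immunoassay with TMB readout. pKB derived from antagonist curve against NECA effect.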

T4 sequence (P29274 whole entry): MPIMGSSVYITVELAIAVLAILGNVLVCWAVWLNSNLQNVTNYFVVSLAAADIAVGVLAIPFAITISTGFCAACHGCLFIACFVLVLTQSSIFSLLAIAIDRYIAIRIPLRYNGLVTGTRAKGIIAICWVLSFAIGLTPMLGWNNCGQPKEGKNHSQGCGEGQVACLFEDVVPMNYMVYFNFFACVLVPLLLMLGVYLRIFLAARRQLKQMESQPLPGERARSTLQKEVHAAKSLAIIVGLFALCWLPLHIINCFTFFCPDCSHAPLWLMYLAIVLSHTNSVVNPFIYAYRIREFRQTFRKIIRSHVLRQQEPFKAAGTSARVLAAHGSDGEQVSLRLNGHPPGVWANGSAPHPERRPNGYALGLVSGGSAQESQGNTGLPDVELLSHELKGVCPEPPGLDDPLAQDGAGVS

As to `Clc1ccc(-c2nc(N3CCCCC3)c3nc[nH]c3n2)cc1`, in assay [1], the pKb was 8.2. Further, the Ki in [2] is 0.00794 µM; in assay [7] it was 0.126 µM; in [8], 3.16 µM. Further, the inhibition in [3] is above 80%; in [4] it was above 80%; in assay [5], 1.4%; in [6], above 80%.

In the case of `Oc1cccc(-c2nc(N3CCCCC3)c3nc[nH]c3n2)c1`, the inhibitory constant (Ki) in assay [9] is 0.158 µM; in assay [2], 0.0631 µM; in [7], 0.01 µM; in assay [8], 0.316 µM. In addition, the negative logarithm of the Kb (pKb) in assay [10] is 7.9. Also, the inhibition in assay [3], in assay [4], in assay [5] and in assay [6] was above 80% throughout.

The term pKb denotes −log10 of the Kb, conventionally taken in molar units. By Ki is commonly meant the equilibrium dissociation constant of an inhibitor or competing ligand from its target. As usually defined, the inhibition is the drop in the measured response relative to a control, in per cent. A low value points to little suppression.

Source of the values: ChEMBL document CHEMBL4385637, “2-Aryladenine derivatives as a potent scaffold for A1, A3 and dual A1/A3 adenosine receptor antagonists: Synthesis and structure-activity relationships” (Bioorg Med Chem, 2019).
